Bioassay records (PubChem BioAssay)
This is a sample that favours compounds with a hit; in the whole collection about 1.3% have one here.
MLL AF4-AF9 inh: inhibitors of AF4 peptide binding to AF9, primary screen, biochemical, AlphaScreen, biotin-AF4 peptide, FLAG-AF9, single point. actives 0.47% (n = 350,000). inhibition, % at 10 µM. Protein AF-9 (Homo sapiens), P42568. AID 651704, 2012;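 active = every replicate reaching a set inhibition limit, whatever the replicate mean, cut at about 25% in these data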
ERp5 inh: inhibitors of ERp5-driven insulin aggregation, primary screen, biochemical, turbidity, absorbance 650 nm, single point; actives 0.05% (n = 350,000); Protein disulfide-isomerase A6 (Homo sapiens), Q15084; inhibition, % at 9.99 µM; AID 651711, 2012; 90 min;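 active = mean replicate inhibition above about 25%, with every replicate also reaching it, limit read from the data, passing the limit was not always enough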
Target sequence (Q15084 whole entry, looked up): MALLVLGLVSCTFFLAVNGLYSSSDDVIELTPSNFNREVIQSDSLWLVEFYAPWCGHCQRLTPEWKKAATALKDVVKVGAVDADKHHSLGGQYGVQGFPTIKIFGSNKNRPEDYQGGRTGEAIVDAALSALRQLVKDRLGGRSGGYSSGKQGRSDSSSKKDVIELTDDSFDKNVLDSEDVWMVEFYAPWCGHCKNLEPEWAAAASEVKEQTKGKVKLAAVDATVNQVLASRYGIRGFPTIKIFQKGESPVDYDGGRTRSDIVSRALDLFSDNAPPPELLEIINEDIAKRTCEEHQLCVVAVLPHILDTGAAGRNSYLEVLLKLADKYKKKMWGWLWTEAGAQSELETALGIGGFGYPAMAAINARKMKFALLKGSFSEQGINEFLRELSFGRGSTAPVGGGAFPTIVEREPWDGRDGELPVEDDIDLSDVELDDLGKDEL
FN deposition inh: inhibitors of fibronectin matrix deposition, primary screen, AH1F cells, Alexa488-fibronectin fluorescence, plate reader; actives 0.086% (n = 350,000); AH1F fibroblasts, overnight; inhibition, % at 12.6 µM; AID 743247, 2014;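 active = mean inhibition across replicates of 30% or more, regardless of how many single replicates reach that level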
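Assay system: AH1F fibroblasts assembling fluorescent fibronectin matrix; Amount: 10000 AH1F cells per well; Buffer or medium: DMEM, 2% serum; Probe or stimulus: Alexa488-fibronectin, 24 nM final in well; Doses: single compound dose, delivered by pin transfer; Incubation: 1 h adhesion, overnight exposure; Measured by: fluorescence 485/525 nm; Read-out: fibronectin deposition inhibition.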
PDI inh: inhibitors of human PDI, primary screen, biochemical, turbidity, single point, plate reader; AID 588391, 2011; PDI insulin aggregation turbidity, A650, 90 min; actives 0.052% (n = 350,000); inhibition, % at 10 µM; Protein disulfide-isomerase (Homo sapiens), P07237;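 active = mean inhibition across replicates of 30% or more, whatever share of single replicates reach that level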
SIRT5 inh: SIRT5 desuccinylase inhibitors, primary screen, biochemical, fluorescence imaging, single point, set 5; actives 1.1% (n = 330,000); Purified SirT5, succinyl-peptide AMC, trypsin-coupled fluorescence; inhibition, % at 15 µM; AID 652115, 2013; NAD-dependent protein deacylase sirtuin-5, mitochondrial (Homo sapiens), Q9NXA8; in the data active = inhibition above about 15%
Target sequence (Q9NXA8 whole entry, looked up): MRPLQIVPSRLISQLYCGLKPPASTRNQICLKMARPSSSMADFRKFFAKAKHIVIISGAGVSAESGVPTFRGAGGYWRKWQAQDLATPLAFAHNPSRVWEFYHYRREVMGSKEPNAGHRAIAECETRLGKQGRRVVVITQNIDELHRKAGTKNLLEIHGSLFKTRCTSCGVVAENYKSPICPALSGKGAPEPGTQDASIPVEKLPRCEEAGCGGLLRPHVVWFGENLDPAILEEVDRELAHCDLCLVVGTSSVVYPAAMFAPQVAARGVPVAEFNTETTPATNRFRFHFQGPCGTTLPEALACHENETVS
Each line names hits and unclear results; the compound was inactive in the other large screens; ! = not active in a repeat.

C[C@@H]1CN([C@H](C)CO)S(=O)(=O)c2ccc(C#Cc3ccc(F)cc3)cc2O[C@H]1CN(C)S(=O)(=O)c1ccc(F)cc1	SIRT5 inh 26.2 (no result: PDI inh)
COc1cccc(C(=O)OCC(=O)NC2CCCc3ccccc32)c1O (stereo unspecified)	none
CC(C)NC(=O)N(C)C[C@H]1Oc2ccc(NC(=O)Cc3ccccc3)cc2C(=O)N([C@H](C)CO)C[C@@H]1C	SIRT5 inh 20!
CC12CCCC(C(C#N)C(N)=O)(C1)NC(=O)C2C#N (stereo unspecified)	SIRT5 inh 20
COC1=C/C(=C/c2c(N)n3cc(C)sc3nc2=O)C=CC1=O	PDI inh inconclusive
Cc1ccccc1-c1ccc2c(c1)O[C@@H](CN(C)C(=O)Nc1ccc(F)cc1)[C@@H](C)CN([C@@H](C)CO)S2(=O)=O	SIRT5 inh 19 (no result: FN deposition inh, PDI inh)
CCCCCCCCCCCCCCCCn1cc[n+](C)c1	FN deposition inh 34, PDI inh inconclusive
O=C(Cn1c(=O)oc2cc(S(=O)(=O)N3CCCC3)ccc21)N1CCCC1	MLL AF4-AF9 inh 28
Cc1cccc(OC(=O)Nc2ccc(C(=O)O)c(O)c2)c1	SIRT5 inh 35
CCOc1ccc(N(CC(=O)Nc2ccc(C)c(F)c2)C2=NC3CS(=O)(=O)CC3S2)cc1 (stereo unspecified)	SIRT5 inh 15.5
C[C@H]1CN([C@@H](C)CO)S(=O)(=O)c2ccc(C#Cc3ccc(F)cc3)cc2O[C@H]1CN(C)S(C)(=O)=O	none (no result: PDI inh)
COc1ccc(C(=O)O)nc1C	SIRT5 inh 16.9
CCCN(CCC)C(=O)Cn1c(=O)n(CCCC(=O)NCc2ccco2)c(=O)c2sccc21	none
CCCC#Cc1ccc(CC[C@H]2O[C@H]3CC[C@@H](CO)O[C@H]3C[C@H]2NS(=O)(=O)c2ccccc2)cc1	SIRT5 inh 20 (no result: FN deposition inh, PDI inh)
C[C@H](CO)N1C[C@H](C)[C@H](CN(C)C(=O)Nc2ccc(F)cc2)Oc2ccc(NC(=O)Nc3ccc(F)cc3)cc2C1=O	SIRT5 inh 24 (no result: FN deposition inh, PDI inh)
CCC(=O)N1CCc2cc(S(=O)(=O)CCC(=O)NCc3cccs3)ccc21	none (no result: MLL AF4-AF9 inh, ERp5 inh, FN deposition inh, SIRT5 inh)
Fc1ccc(F)c(CN2[C@@H]3CNC[C@H]2C3c2ccc(-c3ccncc3)cc2)c1 (stereo partly specified)	MLL AF4-AF9 inh 25.9! (no result: PDI inh)
COc1ccccc1N1CCN(C2=Nc3cccc4cccc2c34)CC1	MLL AF4-AF9 inh 30 (no result: FN deposition inh)
CC1=Nc2ccc(C)cc2/C1=C/c1c(N)n2c(S(=O)(=O)C(C)C)nsc2nc1=O	SIRT5 inh 19
c1cncc(-c2ccc([C@@H]3[C@H]4CNC[C@@H]3N4CC3CCOCC3)cc2)c1	none (no result: MLL AF4-AF9 inh, ERp5 inh, PDI inh, SIRT5 inh)
C[C@@H]1CCCCO[C@H](CN(C)Cc2ccccc2)[C@@H](C)CN([C@@H](C)CO)C(=O)c2cc(NC(=O)Nc3ccc4c(c3)OCO4)ccc2O1	MLL AF4-AF9 inh 37 (no result: PDI inh)
Cc1ccc(NC(=O)CN2C(=O)S/C(=C\c3cc(C)n(-c4cccc(C(=O)O)c4)c3C)C2=O)cc1	none
CCOC(=O)C1(Cc2ccccc2)CCCN(C(=O)C=C(C)C)C1 (stereo unspecified)	none
Cc1ccc(C(=O)OCC(=O)Nc2ccc(C)c(S(=O)(=O)N3CCCCC3)c2)c(O)c1	none (no result: FN deposition inh)
C/C(=N\NC(=S)Nc1cccc(C)c1)c1ccco1	MLL AF4-AF9 inh 36
O=C(Nc1cc(F)ccc1F)N1CC(=O)N2[C@H](C1)[C@H](c1ccc(C#CC3CCCC3)cc1)[C@@H]2CO	none (no result: FN deposition inh, PDI inh)
O=C(OCCc1cc2ccccc2c(=O)o1)c1ccc(C(F)(F)F)cc1	none (no result: SIRT5 inh)
Cc1ccc(S(=O)(=O)N(C)C[C@H]2OCCCC[C@@H](C)Oc3ccc(NS(=O)(=O)c4ccccc4)cc3C(=O)N([C@H](C)CO)C[C@H]2C)cc1	SIRT5 inh 19 (no result: PDI inh)
CC12CCC3c4ccc(O)cc4CCC3C1CCC2=O (stereo unspecified)	PDI inh 45
O=C(CCS(=O)(=O)c1ccc(Br)cc1)NCCc1ccccc1	none
Cc1ccc(C(=O)OCc2nc3ccsc3c(=O)[nH]2)o1	none
C[C@@H]1CCCCO[C@H](CN(C)C(=O)Nc2ccc(C(F)(F)F)cc2)[C@H](C)CN([C@@H](C)CO)C(=O)c2cc(NC(=O)Nc3ccc4c(c3)OCO4)ccc2O1	SIRT5 inh 15 (no result: PDI inh)
COc1ccc([C@H]2CC(=O)C=C(c3ccc(OC)c(OC)c3)C2)cc1	none
CCOC(=O)Nc1ccc(C(=O)Oc2ccccc2)c(O)c1	none (no result: FN deposition inh)
CCN(CC)CCCN(C(=O)c1cccs1)c1nc(-c2ccc(OC)cc2)cs1	none (no result: MLL AF4-AF9 inh, ERp5 inh, FN deposition inh, SIRT5 inh)
CC1CC(=O)Nc2ccccc2N1C(=O)Nc1ccccc1 (stereo unspecified)	ERp5 inh inconclusive
CCN(CC)CCCN(C(=O)c1ccco1)c1nc(-c2ccc(C)cc2)cs1	none
O=C(O)[C@H]1CCCC[C@H]1C(=O)Nc1ccc(S(=O)(=O)N2CCCCC2)cc1	none
CC(C)c1ccc(NC(=S)N2CCN(C)CC2)cc1	none
O=C(Oc1ccc(Oc2ccccc2)cc1)N1CCC(O)CC1	SIRT5 inh 34.1
Cc1ccc(S(=O)(=O)N(C)CC(=O)N2CCC(C(N)=O)CC2)cc1	none
CC(C)CC#Cc1cnc2c(c1)C(=O)N([C@H](C)CO)C[C@@H](C)[C@H](CN(C)C(=O)c1ccccc1F)O2	none (no result: PDI inh)
COc1ccc([C@@H]2[C@@H](C)N(c3ccccc3)c3ccccc3C(=O)N2Cc2ccccc2)cc1	none (no result: SIRT5 inh)
Cn1c(/C=N/Nc2nc3ccccc3[nH]2)nc2ccccc21	none
Cc1[nH]nc(N=CC2=C(O)CC(C)(C)CC2=O)c1-c1ccccc1	none
CCN(CC)c1ccc(CNc2ccc(Br)cn2)cc1	none (no result: MLL AF4-AF9 inh, ERp5 inh, FN deposition inh, SIRT5 inh)
OC1(c2ccc(Cl)cc2)CCN(Cc2cn[nH]c2-c2ccccc2)CC1	none
COc1ccc(CN(C)C[C@@H]2Oc3ccc(NC(=O)NC(C)C)cc3CC(=O)N([C@H](C)CO)C[C@H]2C)cc1	none (no result: FN deposition inh, PDI inh)
CC(=O)c1ccc(OCC(=O)Nc2ccc(N3CCCCC3)cc2)cc1	MLL AF4-AF9 inh 26
C[C@@H]1CCCCO[C@@H](CN(C)C(=O)Nc2ccc3c(c2)OCO3)[C@@H](C)CN([C@H](C)CO)C(=O)c2cc(NC(=O)Nc3ccc4c(c3)OCO4)ccc2O1	SIRT5 inh 17 (no result: PDI inh)
